Source: PubChem BioAssay
Inconclusive results are not listed.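 The calls were made as follows, unless noted: active = cell viability at or below a set limit in both duplicate runs, the limit being the all-compound median minus 4 SD (cut at about 23% in these data, passing the limit was not always enough); inconclusive = no clear call, values can overlap the other calls; inactive = the rest.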

Assays:
[1] = S. cerevisiae growth inhibition in permissive medium (OD615), pilot counter-assay for S. cerevisiae lifespan shortening project, permissive growth control (AID 705;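 active = growth inhibition above 25% in both replicates, a cutoff set 3 SD above the mean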); conditions: OD615, 24 h, at 10 µM, hits give high values
Summary of the method: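 System: S. cerevisiae with engineered DeaD lifespan system / Measured by: absorbance (optical density) at 615 nm / Read-out: reduction in yeast growth (OD615) / Times: 4 h cell pre-growth, 24 h exposure at 30 °C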

[2] = S. cerevisiae growth inhibition in restrictive medium, OD615, pilot screen, restrictive growth control, yeast lifespan reduction project (AID 706;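 active = growth inhibition above a set limit, 3 SD over mean compound inhibition, in both replicates, cut at about 43% in these data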;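 also: modified DeaD lifespan yeast strain shifted to restrictive glucose medium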); conditions: OD615, 48 h, at 10 µM, hits give high values
Summary of the method: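 System: Engineered S. cerevisiae DeaD strain | Buffer or medium: Glucose-based CSMM-D restrictive medium | Schedule: 4 h pre-incubation, 48 h exposure at 30 °C | Technique: Optical density at 615 nm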

[3] = doxorubicin toxicity protection in MRP-1 cells – H69AR cells, CellTiter-Glo, duplicate, MRP-1 activator project, pilot screen (AID 807;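 active = viability increase at or above a cutoff of the median across tested compounds plus 3 SD, cut at about 8.5% in these data, passing the limit was not always enough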;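 also: compound pretreatment 18-22 h then 72 h combined with doxorubicin; 0% = doxorubicin alone and 100% = vehicle without doxorubicin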); conditions: H69AR viability with doxorubicin, CellTiter-Glo luminescence; at 10 µM; hits give high values
[4] = viability of HCT116 without oncogenic beta-catenin – human colon tumor cells, pilot screen (AID 823); conditions: HCT116 beta-catenin knockout viability, CellTiter-Glo, 60 h; at 10 µM; hits give low values;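 also: 0% = wells killed by 20 µM Hyamine and 100% = untreated DMSO cell wells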
[5] = viability of PTEN-null HCT116 cells – cell-based, HCT116 clonal line, CellTiter-Glo, pilot screen (AID 824;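 active = viability at or below 27.92% in each of two runs, the all-compound median minus 4 SD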;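 also: 0% = 20 µM Hyamine control and 100% = vehicle cell control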); conditions: HCT116 PTEN-deleted viability, 60 h, at 10 µM, hits give low values
[6] = RAM pathway blockade in budding yeast – dse1pr::URA3 reporter, 5-FOA selection, pilot screen (AID 869;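 active = inhibition over a set limit, the all-compound mean plus 3 SD, in both replicate runs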;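 also: 0% = DMSO wells with no growth and 100% = 10 µM 1-NA-PP1 with full growth; RAM network block rescues cells from 5-FOA so hits raise OD615 growth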); conditions: S. cerevisiae dse1pr::URA3 5-FOA growth, OD615, 2 d; at 10 µM; hits give high values; strain carries analog-sensitive mutant Cbk1 kinase
[7] = RAM signaling pathway blockade in yeast – S. cerevisiae, Pdr1DBD-CYC8 efflux-inhibited sensitized strain, primary screen (AID 1298;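 active = RAM network inhibition above 8.4% in each of two replicates, 3 SD over the compound average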;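 also: 0% = DMSO untreated cells without growth and 100% = 10 µM 1-NA-PP1 full growth; higher means more yeast growth rescued from 5-FOA killing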); conditions: S. cerevisiae cbk1-as DSE1-URA3 strain, 5-FOA growth OD615, 2 d; at 50 µM; hits give high values

Cn1c(SCC(=O)Nc2cccc(F)c2)nnc1-c1cccnc1
inactive: growth inhibition [1] -4.63% | growth inhibition [2] -4.04% | viability increase [3] 0.87% | viability [4] 105% | viability [5] 104% | inhibition [6] 0.035% | RAM network inhibition [7] 3.15%

Cc1cc(Nc2ccc(F)cc2)n2nc(C)nc2n1
inactive: growth inhibition [1] -2.01% | growth inhibition [2] 4.12% | viability increase [3] -0.76% | viability [4] 100% | viability [5] 97.2% | inhibition [6] -0.875% | RAM network inhibition [7] 0.55%

CC1(C)CC2(CC(C)(C)N1)OC(=O)N1CCc3ccccc3C12C (stereo unspecified)
inactive: growth inhibition [1] -4.17% | growth inhibition [2] -7.5% | viability increase [3] -1.65% | viability [4] 106% | viability [5] 97.9% | inhibition [6] 2.3% | RAM network inhibition [7] 6.97%

CCOc1ccc2[nH]cc(S(=O)(=O)c3ccc(F)cc3)c(=O)c2c1
inactive: growth inhibition [1] -4.64% | growth inhibition [2] -19.8% | viability increase [3] -0.98% | viability [4] 78.7% | viability [5] 87.2% | inhibition [6] 0.455% | RAM network inhibition [7] 2.36%

CC(C)(C)N1C(=O)c2ccc(C(=O)Nc3nccs3)cc2C1=O
inactive: growth inhibition [1] -7.12% | growth inhibition [2] -7.02% | viability increase [3] -0.27% | viability [4] 106% | viability [5] 103% | inhibition [6] 0.64% | RAM network inhibition [7] 0.63%

O=C(NC1CCCCCC1)C1CCN(S(=O)(=O)c2cccc3cccnc23)CC1
inactive: growth inhibition [1] 8.96% | growth inhibition [2] 6.42% | viability increase [3] 2.08% | viability [4] 99.5% | viability [5] 105% | inhibition [6] -0.605% | RAM network inhibition [7] 1.35%

Fc1ccc(C2CC(c3ccccc3)Nc3ncnn32)cc1 (stereo unspecified)
inactive: growth inhibition [1] -10.3% | growth inhibition [2] -3.12% | viability increase [3] -0.63% | viability [4] 93.5% | viability [5] 98.1% | inhibition [6] 1.04% | RAM network inhibition [7] 1.19%

CCCNC(=O)CS(=O)Cc1nc(-c2ccc(OC)cc2)oc1C (stereo unspecified)
inactive: growth inhibition [1] -5.5% | growth inhibition [2] 19.6% | viability increase [3] -2.12% | viability [4] 97.2% | viability [5] 93.9% | inhibition [6] 1.62% | RAM network inhibition [7] 3.43%

O=C(O)CSc1cccc2cccc(C(=O)O)c12
inactive: growth inhibition [1] -0.49% | growth inhibition [2] 4.41% | viability increase [3] -2.27% | viability [4] 105% | viability [5] 101% | inhibition [6] 1.54% | RAM network inhibition [7] 1.15%

Cc1ccc(CC(=O)N2CCC(c3nc4c(nnn4Cc4ccccc4)c(=O)[nH]3)CC2)cc1
inactive: growth inhibition [1] -10.5% | growth inhibition [2] -7.38% | viability increase [3] -1.07% | viability [4] 76.9% | viability [5] 78.9% | inhibition [6] 0.71% | RAM network inhibition [7] 3%

CCCc1nc(SCc2ccccn2)c2c(=O)n(C)c(=O)n(C)c2n1
inactive: growth inhibition [1] -3.14% | growth inhibition [2] -0.14% | viability increase [3] 1.81% | viability [4] 83.4% | viability [5] 85.4% | inhibition [6] 1.61% | RAM network inhibition [7] 5.45%

COc1ccc(Cl)cc1C(=O)NCC(c1ccco1)N1CCCC1 (stereo unspecified)
inactive: growth inhibition [1] -8.88% | growth inhibition [2] -4.32% | viability increase [3] -3.47% | viability [4] 81% | viability [5] 80.7% | inhibition [6] 2.23% | RAM network inhibition [7] 10.1%

COc1ccc(C)cc1NC(=O)c1cc2c(CO)cnc(C)c2oc1=N
inactive: growth inhibition [1] -16.1% | growth inhibition [2] -10.5% | viability increase [3] -0.06% | viability [4] 97.5% | viability [5] 89.7% | inhibition [6] 1.31% | RAM network inhibition [7] 0.63%

NC(=O)c1ccsc1NC(=O)C1CC1
inactive: growth inhibition [1] -0.315% | growth inhibition [2] 0.175% | viability increase [3] -2.38% | viability [4] 103% | viability [5] 100% | inhibition [6] 1.22% | RAM network inhibition [7] 0.32%

CCOc1cc(C2CC(=O)NC(SCC)=C2C#N)ccc1O (stereo unspecified)
inactive: growth inhibition [1] -16.8% | growth inhibition [2] -5.38% | viability increase [3] -1.97% | viability [4] 107% | viability [5] 92.6% | inhibition [6] 1.97% | RAM network inhibition [7] 0.15%

CC(=O)N1c2ccccc2C(=O)C1N1CCCCC1 (stereo unspecified)
inactive: growth inhibition [1] -3.63% | growth inhibition [2] -9.52% | viability increase [3] -3.42% | viability [4] 93.1% | viability [5] 84.4% | inhibition [6] 0.985% | RAM network inhibition [7] -1.19%

CC(=O)c1ccc(OCC(O)COc2ccc(C(C)=O)cc2)cc1
inactive: growth inhibition [1] -2.04% | growth inhibition [2] -4.87% | viability increase [3] 0.11% | viability [4] 96.2% | viability [5] 94.7% | inhibition [6] 1.22% | RAM network inhibition [7] 0.16%

Fc1ccc(CSc2nnc(-c3cccnc3)n2Cc2ccco2)cc1
inactive: growth inhibition [1] 1.42% | growth inhibition [2] 10.1% | viability increase [3] -2.14% | viability [4] 90.8% | viability [5] 99.8% | inhibition [6] 1.94% | RAM network inhibition [7] 2.25%
